Tested on: MS2 coat protein
Test: apparent Kd, MS2 coat protein; higher = weaker binding; RNA-MaP array; FMN 200 µM where present
Procedure, shortened: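 Stalled E. coli RNA polymerase transcribed each design on Illumina sequencing-chip clusters. The clusters were titrated with SNAP-549-labelled MS2 coat protein, starting at 0.7 or 1.5 nM and doubling up to 3 µM, first without ligand and then with constant ligand, in 100 mM Tris-HCl pH 7.5, 80 mM KCl, 4 mM MgCl2, BSA, DTT, yeast tRNA and Tween-20. Green signal was normalised to red-channel RNA signal and to the control-cluster median Fmax. The apparent Kd is the median of filtered binding-curve fits made for each cluster.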

[1] = designed as: ON switch for flavin mononucleotide, no ligand
[2] = ligand present: flavin mononucleotide, designed as: ON switch for flavin mononucleotide
[3] = designed as: OFF switch for flavin mononucleotide, no ligand
[4] = ligand present: flavin mononucleotide, designed as: OFF switch for flavin mononucleotide

Row | Sequence | apparent Kd [1] [nM] | apparent Kd [2] [nM] | apparent Kd [3] [nM] | apparent Kd [4] [nM]
1 | UGGUUCUAGGGAGGAUAUGGGAAGAUACAUGAGGAUCACCCAUGUUUAAGAAUGCCGAGAGGCAACUAGAAGGCCCUAGUACCU | 406 | 20.3 |  | 
2 | UGGUUGUGUGUUAGGAUAUGGUUUGGUGUUUCGGGCUAGAAGGGACAUGAGGAUCACCCAUGUGGCUGGCGGGU |  |  | 72.6 | 58.1
3 | UGUACGGACAUGAGGAUCACCCAUGUAACCAAGCAGUUGGUACAGGAUAUCGCUUAAUAACUAAGCGAGAAGGGUGGUUCUGCA | 32.5 | 63.4 |  | 
4 | UGUAUACAUGAGGAUCACCCAUGUCAACGUAGUCGAGGAUAUGGGCAGCCGUGAGGCGUACCAGAAGGCGAAGAGG | 86.5 | 19.4 |  | 
5 | UGUAUAUAGGCAGGAUAUACAUGAAUAUAUAUGAUGUAGUAUGAUGUAACAUGAGGAUCACCCAUGUAGAAGGGCCAAUAUAUA |  |  | 40.8 | 135
6 | UGUAUGGACAGAGGAUAUACGUGCUAGAGAUACUAGCUAAUAAUCCUUACAUGAGGAUCACCCAUGUAGAAGGCUGUCCAUACU |  |  | 20.5 | 45.6
7 | UGUAUGGACAGAGGAUAUACGUGCUAGAGAUACUAGCUACAAAUCCUUACAUGAGGAUCACCCAUGUAGAAGGCUGUCCAUACU |  |  | 19.1 | 39.4
8 | UGUCACCGUGCAGGAUAUGCCUGCACGUCGCGGGCAGAAGGGCACAUGAGGAUCACCCAUGUAGAGCUGGGCUCGUCAAGGGAG |  |  | 9.05 | 9.85
9 | UGUCCAUAGCAGAAGGACAUGAAUAAUCAUGAAAACAUGAGGAUCACCCAUGUAGGAUAUGCUAUGGACUAAGAGCGAAAGCUC |  |  | 28.6 | 430
10 | UGUCCAUAGCAGAAGGCAUGUCAAAAGACAUGAGGAUCACCCAUGUAAGCAUGAGGAUAUGCUAUGGACUAAGAGCGAAAGCUC |  |  | 9.14 | 5.78
11 | UGUCGGAGCAGAGGAUAUACAUGAGGAUCACCCAUGUAAAUGAAUGAAGCCUGGAAACAGGCAAUGUAGAAGGCUGCUCCGACA |  |  | 17.2 | 53.7
12 | UGUCGGAGCAGAGGAUAUCACAUGAGGAUCACCCAUGUAUGAACCAAUAGCUGGAAACAGCAAUGUAAGAAGGCUGCUCCGACA |  |  | 5.64 | 9.62
13 | UGUCGGAGCAGAGGAUAUUACAUGAGGAUCACCCAUGUAUGAACCAAUAGCUGGAAACAGCAAUGUAAGAAGGCUCCUCCGACA |  |  | 6.18 | 20.5
14 | UGUCGGAGCAGAGGAUAUUACAUGAGGAUCACCCAUGUAUGAACCAAUAGCUGGAAACAGCAAUGUAAGAAGGCUGCUCCGAGA |  |  | 13.3 | 196
15 | UGUCGGAGCAGAGGAUAUUACAUGAGGAUCACCCAUGUAUGAACCAAUAGCUGGAAACAGCAAUGUAAGAAGGUUGCUCCGACA |  |  | 7.29 | 46.7
16 | UGUCGGAGCAGAGGAUAUUACAUGAGGAUCACCCAUGUAUGAACCAAUAGCUGGAAACAGCCAUGUAAGAAGGCUGCUCCGACA |  |  | 157 | 543
17 | UGUCGGAGCAGAGGAUAUUACAUGAGGAUCACCCAUGUAUGAACCAAUAGCUGGAAACAUCAAUGUAAGAAGGCUGCUCCGACA |  |  | 10.2 | 72.5
18 | UGUCGGAGCAGAGGAUAUUACAUGAGGAUCACCCAUGUAUGAACCAAUAGCUGGAAAGAGCAAUGUAAGAAGGCUGCUCCGACA |  |  | 19.7 | 181
19 | UGUCGGAGCAGAGGAUAUUACAUGAGGAUCACCCAUGUAUGAACCACUAGCUGGAAACAGCAAUGUAAGAAGGCUGCUCCGACA |  |  | 7.43 | 51.8
20 | UGUCGGAGGAGAGGAUAUUACAUGAGGAUCACCCAUGUAUGAACCAAUAGCUGGAAACAGCAAUGUAAGAAGGCUGCUCCGACA |  |  | 8.17 | 81.4
21 | UGUCGGAGUAGAGGAUAUUACAUGAGGAUCACCCAUGUAUGAACCAAUAGCUGGAAACAGCAAUGUAAGAAGGCUGCUCCGACA |  |  | 8.91 | 110
22 | UGUGCCUCGAGAGGAUAUUACAUGAGGAUCACCCAUGUAACAGAGGUGGAAACACCUCUGAAAUGUAAGAAGGCUCGAGGCACA |  |  | 19.1 | 29.6
23 | UGUGCGUUGAUCUUCGAUCGUUGUACAUGAGGAUCACCCAUGUAGGAUAUUCUAAGACGCAGAUAGGAGAAGGACAUUGGUAUU |  |  | 10.6 | 19.4
24 | UGUGGGAGUCAGAAGGAGUAUUCUACAUGAGGAUCACCCAUGUCUGGUACUAGGAUAUGGGUCUGGACGGACUAAGGUCCCGUA | 753 | 196 |  | 
25 | UGUGUAGAGGUGAAGCGAAUUACUGAGGAUAUGACAUGAGGAUCACCCAUGUACACAUCGUCAGGUCAGAAGGCAGUGGUUCUU |  |  | 7.2 | 21.1
26 | UGUGUCAUCGAGAAGGCCUCAACAUGAGGAUCACCCAUGUUGUAAUAUGGGAGGAUAUCGAUGAUACAGCUACGUUUCGUAGCA | 19 | 6.11 |  | 
27 | UGUGUCAUCGAGAAGGCCUCAACAUGAGGAUCACCCAUGUUGUAAUAUGGGAGGAUAUCGAUGAUACAGCUACGUUUCGUAGCU | 19.2 | 5.78 |  | 

Row | Sequence | apparent Kd [1] [nM] | apparent Kd [2] [nM] | apparent Kd [3] [nM] | apparent Kd [4] [nM]
28 | UGUGUCUGUAGAGGAUAUCCGGGCGUUCUGCUAGGAGAAGGCUGCAACACAUGAGGAUCACCCAUGUAGGUUGUGUCUCUCUAC |  |  | 4.82 | 9.87
29 | UGUGUGUGACAGGAUAUGCUGGUUGUGUGGCGGGUAGAAGGGUCUACAUGAGGAUCACCCAUGUGGCCGGUUGG |  |  | 22.8 | 21.5
30 | UGUUAAUAUCGAGGAUAUGUCUAGACACAUGAGGAUCACCCAUGUAUGUGUAUAGAAGGCGAUAUUAACAGCAUGUUACAUGCU | 39.9 | 17.5 |  | 
31 | UGUUACUAGUAAGGAUAUACUAGCGAUAAGCUAGUAGAAGGUACAGUCUUUUGUAUAACAUGUUUACAUGAGGAUCACCCAUGU | 10.6 | 8.02 |  | 
32 | UGUUCGUCAGGAUAUUCUACUUAUUACAUGAGGAUCACCCAUGUGUAUGUACAAGGGUGUGAAGAAGGGACUUUUU |  |  | 719 | 260
33 | UGUUGUAUUACAGGAUAUCUAAUAUUUUUAUUUAGAGAAGGGUAUUCACAUGAGGAUCACCCAUGUAUAUACGAGGAAGUUGUG | 34.3 | 38.1 |  | 
34 | UGUUGUAUUACAGGAUAUCUAGUUUUUUUAUUUAGAGAAGGGUAUUCACAUGAGGAUCACCCAUGUAUAUACGAGGAAGUUGUG | 46.6 | 56.1 |  | 
35 | UGUUGUAUUACAGGAUAUCUAUUAGUUUGAUUUAGAGAAGGGUAUUCACAUGAGGAUCACCCAUGUAUAUACGAGGAAGUUGUG | 57.8 | 57.9 |  | 
36 | UGUUGUAUUACAGGAUAUCUAUUAGUUUUAUAUAGAGAAGGGUAUUCACAUGAGGAUCACCCAUGUAUAUACGAGGAAGUUGUG | 43.4 | 45.5 |  | 
37 | UGUUGUAUUACAGGAUAUCUAUUAGUUUUGUUUAGAGAAGGGUAUUCACAUGAGGAUCACCCAUGUAUAUACGAGGAAGUUGUG | 59 | 65.2 |  | 
38 | UGUUGUAUUACAGGAUAUCUAUUAGUUUUUUUUAGAGAAGGGUAUUCACAUGAGGAUCACCCAUGUAUAUACGAGGAAGUUGUG | 50.2 | 51.7 |  | 
39 | UGUUGUAUUACAGGAUAUCUAUUAUUGUUAUUUAGAGAAGGGUAUUCACAUGAGGAUCACCCAUGUAUAUACGAGGAAGUUGUG | 54.7 | 55.3 |  | 
40 | UGUUGUAUUACAGGAUAUCUAUUGUUUUUGUUUAGAGAAGGGUAUUCACAUGAGGAUCACCCAUGUAUAUACGAGGAAGUUGUG | 62.8 | 72 |  | 
41 | UGUUGUUGAUAGGAUAUACUUGUAGGAGUUGUAGUAGAAGGAUCUACAUGAGGAUCACCCAUGUAGGAGUGAGU |  |  | 17.5 | 17.2
42 | UGUUGUUUCAAGAAGGAUGUGUAUUUGUAUUCCAUAGGAUAUUGAGAAAUAGUUGCUCAAGUAUACAUGAGGAUCACCCAUGUU | 14.2 | 9.98 |  | 
43 | UUAAAUCAUGUAGGAUAUGCAUGGCGAAGCUACGCAGAAGGACAUGAGGAUCACCCAUGUGCUAGCGUCUGGAUACAGAUGCAA |  |  | 48.5 | 258
44 | UUAAAUCAUGUAGGAUAUGCAUGGCGAAGCUACGCAGAAGGACAUGAGGAUCACCCAUGUUAAAGCUACCGUAUACGGUGGCAA |  |  | 131 | 174
45 | UUAAAUCAUGUAGGAUAUGCAUGGCGAAGCUACGCAGAAGGACAUGAGGAUCACCCAUGUUCGAGCUACCGAGUUCGGUGGCAA |  |  | 21.9 | 122
46 | UUAAAUCGAAACAUGAGGAUCACCCAUGUGUUGUAAUUAAUAUAGGAUAUGUGUAUACUUUUAUAACAGAAGGAUGAUAAUACU | 22.2 | 16.9 |  | 
47 | UUAAUCAUGUAGAAGGACGGAUAUUAAGAGUACGUAGGAUAUACAGCAGACAUGAGGAUCACCCAUGUGAACAUGGUACAUAGG |  |  | 180 | 55
48 | UUAAUCUAUACAGGAUAUCCAUACGCUGCAUACGGAGAAGGGUAACAAUCAUGAGGACAUGAGGAUCACCCAUGUUGUGACCAU | 198 | 97.1 |  | 
49 | UUAAUUAAUUAAUUAUACAUGAGGAUCACCCAUGUAAGUGAUCAGGAUAUCAGCUCGAAUAGAGCUGAGAAGGGAUACAUGAAU | 144 | 118 |  | 
50 | UUAAUUAAUUAAUUAUACAUGAGGAUCACCCAUGUAAGUGAUCAGGAUAUCAGCUCGAAUAGAGCUGAGAAGGGAUCCAUGUAA | 117 | 83 |  | 
51 | UUAAUUUGUCAAGGAUAUGUAAUAUAGAUUAGAAAACAUGAGGAUCACCCAUGUAUAUGGUGGGAACAGAAGGUGAAUGGUUUA |  |  | 189 | 160
52 | UUACAGCAAGGAUAUACGGGCUGUGCUUUUCAUUUCUUACAACAUGAGGAUCACCCAUGUAGAAGGUGCAACUU |  |  | 34.8 | 63.3
53 | UUACAUACAAAGGUACAUGAGGAUCACCCAUGUUUGUUGGGAAGAAGGGUAACAGUACUACAUAUAUAGGAUAUUUCACAAAUG | 106 | 73.4 |  | 
54 | UUACCUCAUGAGAAGGACAUGAGGAUCACCCAUGUAGGAUAUCGUGGGACAGUGGAAUUGAAUCUUCGGAUUCAAUAACUCUAU | 327 | 26.1 |  | 

— the EternaBench riboswitch data
